Active and inactive are the calls of the source. The rule behind the calls is not given here.
Legend:
[1] = Ratio of compound selectivity index to glucantime selectivity index for amastigote form of Leishmania braziliensis MHOM/BR/1975/M2904 infected in J774.2 cells over mouse J774.2 cells
Procedure, shortened: (§1)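 J774.2 macrophages in MEM + 2 mM glutamine + 20% inactivated FCS were infected with stationary-phase promastigotes (10:1) for 24 h at 37 °C, 5% CO2. After washing, compounds were added at […] for 72 h. Amastigote reduction was scored in methanol-fixed, Giemsa-stained preparations; IC50 by regression; triplicates. SI = J774.2 IC50 (72 h flow cytometry)/amastigote IC50; ratio is versus Glucantime SI.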

[2] = Ratio of compound selectivity index to glucantime selectivity index for axenic amastigote form of Leishmania braziliensis MHOM/BR/1975/M2904 over mouse J774.2 cells
Procedure, shortened: (§2)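 Axenic amastigotes obtained by 3-day promastigote transformation in supplemented M199 + 10% heat-inactivated FCS, pH 5.4, 37 °C. […] Host toxicity: J774.2, 72 h, PI/FDA flow cytometry. SI = macrophage IC50/axenic amastigote IC50; ratio is compound SI over Glucantime SI.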

[3] = Ratio of compound selectivity index to glucantime selectivity index for promastigote form of Leishmania braziliensis MHOM/BR/1975/M2904 over mouse J774.2 cells
[4] = Selectivity index, ratio of IC50 for mouse J774.2 cells to IC50 for amastigote form of Leishmania braziliensis MHOM/BR/1975/M2904 infected in J774.2 cells; format: toxicity, cell-based; procedure, shortened: as §1
[5] = Selectivity index, ratio of IC50 for mouse J774.2 cells to IC50 for axenic amastigote form of Leishmania braziliensis MHOM/BR/1975/M2904; format: toxicity; procedure, shortened: as §2
[6] = Selectivity index, ratio of IC50 for mouse J774.2 cells to IC50 for promastigote form of Leishmania braziliensis MHOM/BR/1975/M2904; format: toxicity
[7] = tested on: Leishmania braziliensis; assay: Antileishmanial activity against amastigote form of Leishmania braziliensis MHOM/BR/1975/M2904 infected in J774.2 cells after 72 hrs by haemocytometric analysis; format: functional, cell-based, MHOM/BR/75/M2904
Procedure, shortened: (§3)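 J774.2 macrophages grown in MEM with 2 mM glutamine and 20% inactivated FCS at 37 °C in 5% CO2. Infected with stationary-phase promastigotes at 10:1 for 24 h, then washed free of non-phagocytosed parasites. Compounds at 1, 10, 25, 50 and 100 for 72 h. Amastigotes counted on methanol-fixed, Giemsa-stained preparations and % reduction taken vs untreated. IC50 by linear regression of Kc values; three separate determinations.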

[8] = tested on: Leishmania braziliensis; assay: Antileishmanial activity against axenic amastigote form of Leishmania braziliensis MHOM/BR/1975/M2904 after 72 hrs by haemocytometric analysis; format: functional, MHOM/BR/75/M2904
Procedure, shortened: (§4)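 Axenic amastigotes made by culturing promastigotes 3 days at 37 °C in M199 with 10% heat-inactivated FCS plus organic acids, amino acids, sucrose, bicarbonate, MES, haemin and gentamicin, pH 5.4. Compound effect counted in a Neubauer haemocytometer chamber. IC50 by linear regression of Kc values at 1, 10, 25, 50 and 100.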

[9] = tested on: Leishmania braziliensis; assay: Antileishmanial activity against promastigote form of Leishmania braziliensis MHOM/BR/1975/M2904 after 72 hrs by haemocytometric analysis; format: functional; conditions: MHOM/BR/75/M2904, 72 h
Procedure, shortened: (§5)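 Promastigotes grown at 28 °C in MTL medium with 10% inactivated FCS. Compounds in DMSO (0.1%), diluted in culture medium to 100, 50, 25, 10 and 1. Cells counted at 72 h in a Neubauer haemocytometric chamber. IC50 (50% inhibition) by linear regression of Kc values.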

[10] = Ratio of compound selectivity index to glucantime selectivity index for amastigote form of Leishmania infantum MCAN/ES/2001/UCM-10 infected in J774.2 cells over mouse J774.2 cells; procedure, shortened: as §1
[11] = Ratio of compound selectivity index to glucantime selectivity index for axenic amastigote form of Leishmania infantum MCAN/ES/2001/UCM-10 over mouse J774.2 cells; procedure, shortened: as §2
[12] = Ratio of compound selectivity index to glucantime selectivity index for promastigote form of Leishmania infantum MCAN/ES/2001/UCM-10 over mouse J774.2 cells
Procedure, shortened: (§6)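 J774.2 toxicity: 72 h at the same concentrations, viability by flow cytometry with propidium iodide/fluorescein diacetate; IC50 by linear regression. SI = macrophage IC50/parasite IC50; ratio is compound SI over Glucantime SI.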

[13] = Selectivity index, ratio of IC50 for mouse J774.2 cells to IC50 for amastigote form of Leishmania infantum MCAN/ES/2001/UCM-10 infected in J774.2 cells; format: toxicity, cell-based; procedure, shortened: as §1
[14] = Selectivity index, ratio of IC50 for mouse J774.2 cells to IC50 for axenic amastigote form of Leishmania infantum MCAN/ES/2001/UCM-10; format: toxicity; procedure, shortened: as §2
[15] = Selectivity index, ratio of IC50 for mouse J774.2 cells to IC50 for promastigote form of Leishmania infantum MCAN/ES/2001/UCM-10; format: toxicity; procedure, shortened: as §6
[16] = tested on: Leishmania infantum; assay: Antileishmanial activity against promastigote form of Leishmania infantum MCAN/ES/2001/UCM-10 after 72 hrs by haemocytometric analysis; format: functional, organism-based; procedure, shortened: as §5
[17] = tested on: Leishmania infantum; assay: Antileishmanial activity against axenic amastigote form of Leishmania infantum MCAN/ES/2001/UCM-10 after 72 hrs by haemocytometric analysis; format: functional, organism-based; procedure, shortened: as §4
[18] = tested on: Leishmania infantum; assay: Antileishmanial activity against amastigote form of Leishmania infantum MCAN/ES/2001/UCM-10 infected in J774.2 cells after 72 hrs by haemocytometric analysis; format: functional, organism-based; procedure, shortened: as §3
[19] = tested on: J774.2; assay: Cytotoxicity against mouse J774.2 cells after 72 hrs by PI-staining based flow cytometric analysis; format: cell-based; conditions: J774.2, 72 h
Procedure, shortened: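 J774.2 macrophages (ECACC 91051511, female BALB/c mouse tumour) treated 72 h with 100, 50, 25, 10 and 1 of compound. Propidium iodide then fluorescein diacetate each added for 10 min at 28 °C in the dark. Cells pelleted at 400g, washed in PBS and analysed by flow cytometry. Viability % vs control; IC50 by linear regression of Kc values.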

[20] = tested on: Leishmania braziliensis; assay: Antileishmanial activity against promastigote form of Leishmania braziliensis MHOM/BR/1975/M2904 assessed as electro-dense vesicles at IC25 concentration after 96 hrs by MET microscopic analysis; format: functional; conditions: MHOM/BR/75/M2904
Procedure, shortened: (§7)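 Promastigotes at 5 × 10^5 cells/mL in MTL medium with compound at IC25 for 96 h. Ultrastructure examined by transmission electron microscopy against untreated control parasites.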

[21] = tested on: Leishmania braziliensis; assay: Antileishmanial activity against promastigote form of Leishmania braziliensis MHOM/BR/1975/M2904 assessed as mortality at IC25 concentration after 96 hrs by MET microscopic analysis; format: functional; conditions: MHOM/BR/75/M2904; procedure, shortened: as §7
[22] = tested on: Leishmania braziliensis; assay: Antileishmanial activity against promastigote form of Leishmania braziliensis MHOM/BR/1975/M2904 assessed as empty cytoplasmic at IC25 concentration after 96 hrs by MET microscopic analysis; format: functional; conditions: MHOM/BR/75/M2904; procedure, shortened: as §7
[23] = tested on: Leishmania braziliensis; assay: Antileishmanial activity against promastigote form of Leishmania braziliensis MHOM/BR/1975/M2904 assessed as cytoplasmic alterations at IC25 concentration after 96 hrs by MET microscopic analysis; format: functional; conditions: MHOM/BR/75/M2904; procedure, shortened: as §7
[24] = tested on: Leishmania braziliensis; assay: Antileishmanial activity against promastigote form of […] MHOM/BR/1975/M2904 infected in J774.2 cells assessed as inhibition of number of amastigotes per host cell at IC25 concentration incubated for 12 hrs followed by compound washout measured after 48 hrs by microscopic analysis; format: functional; conditions: MHOM/BR/75/M2904
Procedure, shortened: (§8)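 J774.2 cells seeded at 1 × 10^4 cells/well on coverslips and cultured 2 days. Infected with promastigotes at 10:1 with drug at IC25 added immediately, for 12 h at 37 °C in 5% CO2. Parasites and drug washed out, then grown 10 days with washing and fresh medium every 48 h. On methanol-fixed, Giemsa-stained slides, % infected cells and amastigotes per infected cell scored from more than 200 host cells. Three determinations.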

[25] = tested on: Leishmania braziliensis; assay: Antileishmanial activity against promastigote form of […] Leishmania braziliensis MHOM/BR/1975/M2904 infected in J774.2 cells assessed as inhibition of infection in host cells at IC25 concentration incubated for 12 hrs […] by microscopic analysis; format: functional; conditions: MHOM/BR/75/M2904
[26] = tested on: Leishmania infantum; assay: Antileishmanial activity against promastigote form of Leishmania infantum MCAN/ES/2001/UCM-10 infected in J774.2 cells assessed as inhibition of number of amastigotes per host cell at IC25 concentration incubated for 12 hrs followed by compound washout measured after 48 hrs by microscopic analysis; format: functional; procedure, shortened: as §8
[27] = tested on: Leishmania infantum; assay: Antileishmanial activity against promastigote form of Leishmania infantum MCAN/ES/2001/UCM-10 infected in J774.2 cells assessed as inhibition of infection in host cells at IC25 concentration incubated for 12 hrs followed by compound washout measured after 48 hrs by microscopic analysis; format: functional; procedure, shortened: as §8
[28] = J774.2 cells, read-out: Ratio IC50
[29] = Leishmania infantum, MCAN/ES/2001/UCM-10, 72 h

Q: Which Ratio [1] does the source give for Br.NCCCNCCN1CCNCc2cccc(n2)CNCC1 here?
A: Its Ratio is 14.

Q: And the Ratio [2]?
A: Its Ratio is 14.

Q: What about the Ratio [3] of the same compound?
A: The Ratio was 24.

Q: What about the selectivity ratio [4, 28] of the same compound?
A: Its selectivity ratio is 11.5.

Q: And the selectivity ratio [5, 28]?
A: Its selectivity ratio is 7.

Q: What about the selectivity ratio [6, 28] of the same compound?
A: Its selectivity ratio is 14.2.

Q: And the IC50 ([7]; Leishmania braziliensis, MHOM/BR/75/M2904, J774.2, 72 h)?
A: The IC50 was 19.1 µM.

Q: And the IC50 ([8]; Leishmania braziliensis, MHOM/BR/75/M2904, 72 h)?
A: Its IC50 is 31.4 µM.

Q: What about the IC50 [9] of the same compound?
A: Its IC50 is 15.5 µM.

Q: And the Ratio [10]?
A: The Ratio was 10.

Q: What about the Ratio [11] of the same compound?
A: Its Ratio is 15.

Q: And the Ratio [12]?
A: Its Ratio is 11.

Q: What about the selectivity ratio [13, 28] of the same compound?
A: The selectivity ratio was 4.9.

Q: And the selectivity ratio [14, 28]?
A: Its selectivity ratio is 7.4.

Q: What about the selectivity ratio [15, 28] of the same compound?
A: Its selectivity ratio is 9.1.

Q: What about the IC50 [16, 29] of the same compound?
A: The IC50 was 24.2 µM.

Q: What about the IC50 [17, 29] of the same compound?
A: Its IC50 is 29.8 µM.

Q: What about the IC50 ([18]; Leishmania infantum, MCAN/ES/2001/UCM-10, J774.2, 72 h) of the same compound?
A: The IC50 was 44.9 µM.

Q: And the IC50 [19]?
A: Its IC50 is 220 µM.

Q: What about the Activity [20] of the same compound?
A: Its Activity is “Active”.

Q: What about the Activity [21] of the same compound?
A: The Activity was “Active”.

Q: And the Activity [22]?
A: The Activity was “Active”.

Q: And the Activity [23]?
A: The Activity was “Active”.

Q: Which results are given for “MEGLUMINE ANTIMONATE [listing 1 of 2 here]”?
A: Ratio IC50 [4]: 0.8; Ratio IC50 [5]: 0.5; Ratio IC50 [6]: 0.6; IC50 ([7]; j774.2): 19.7 µM; IC50 [8]: 30.9 µM; Ratio IC50 [13]: 0.5; Ratio IC50 [14]: 0.5; Ratio IC50 [15]: 0.8; IC50 [16]: 18 µM; IC50 [17]: 31 µM; IC50 ([18]; j774.2): 30.8 µM

Q: With “MEGLUMINE ANTIMONATE [listing 2 of 2 here]” as the compound, how does the inhibition [24] read?
A: Its inhibition is 37%.

Q: What about the inhibition [25] of the same compound?
A: The inhibition was 22%.

Q: And the inhibition [26]?
A: The inhibition was 30%.

Q: What about the inhibition [27] of the same compound?
A: Its inhibition is 24%.
